Assay results published in ChEMBL document CHEMBL4725452, “Targeted Covalent Inhibition of Plasmodium FK506 Binding Protein 35” (ACS Med Chem Lett, 2020).
Activity calls are given as the source filed them. The rule behind the calls is not given here.

Assays:
Plasmodium falciparum [1] = experiment: Antiplasmodial activity against blood stage of Plasmodium falciparum NF54 assessed as parasite growth inhibition
Plasmodium falciparum [2] = experiment: Covalent binding affinity to N-terminal 6His-SUMO-tagged Plasmodium falciparum FKBP35 binding domain (FBD35) (Q5-A128) expressed in Escherichia coli BL21 (DE3) cells assessed as binding at C106 position by mass spectrometry
Summary of the method: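 Protein-compound reaction mixture saved in parallel with DSC. Denatured in urea/NaCl in 50 mM Tris pH 8.0, reduced with TCEP at 37 °C for 60 min, free thiols alkylated with iodoacetamide at RT in the dark for 30 min. Digested with chymotrypsin (1:100 molar) overnight at 37 °C, quenched with formic acid. Peptides resolved on C18 UPLC at 45 °C and analyzed by Q Exactive HF MS.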

Plasmodium falciparum [3] = experiment: Binding affinity to N-terminal 6His-SUMO-tagged Plasmodium falciparum FKBP35 binding domain (FBD35) (Q5-A128) expressed in Escherichia coli BL21 (DE3) cells assessed as change in melting temperature at 40 uM by differential scanning […] analysis
Summary of the method: (§1)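 Differential scanning calorimetry. Purified protein (6His-SUMO tag removed) dialyzed into 25 mM HEPES pH 7.8, 150 mM NaCl. Protein at 0.4 mg/mL (6-9 uM), with or without compound at 40 µM, 2% DMSO (v/v). Scanned 25-90 °C, reference scans subtracted. Tm taken as midpoint of the heat capacity curve.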

[4] = biological target: Peptidyl-prolyl cis-trans isomerase FKBP1A (Homo sapiens, UniProt P62942); experiment: Binding affinity to N-terminal 6His-SUMO-tagged human full length FKBP12 expressed in Escherichia coli BL21 (DE3) cells assessed as change in melting temperature at 40 uM by differential scanning […] analysis
Summary of the method: as §1

Plasmodium falciparum [5] = experiment: Antiplasmodial activity against blood stage of Plasmodium falciparum 3D7 assessed as parasite growth inhibition; format: functional, organism-based
[6] = Displacement of fluorescent tracer Rap-Gly-BDP from nanoluciferse-tagged Plasmodium falciparum FKBP35 expressed in HEK293T cells incubated for 2 hrs by NanoBRET assay; format: cell-based; conditions: HEK-293T
Summary of the method: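 HEK293T cells stably expressing N-terminal NanoLuc-FKBP35 (lentiviral, puromycin-selected) plated at 0.2 x 10^6 cells/mL in Opti-MEM and incubated overnight at 37°C, 5% CO2. Rap-Gly-BDP tracer added to 1 µM for 10 min, then test compounds at varying concentrations for 2 h at 37°C. Nano-Glo substrate plus extracellular NanoLuc inhibitor added and read immediately. BRET ratio corrected against no-tracer control.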

Peptidyl-prolyl cis-trans isomerase FKBP1A, sequence (P62942 whole entry): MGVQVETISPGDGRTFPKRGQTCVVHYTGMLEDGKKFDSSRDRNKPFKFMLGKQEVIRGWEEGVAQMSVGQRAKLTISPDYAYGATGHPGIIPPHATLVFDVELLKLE

SMILES	IC50 (Plasmodium falciparum [1]) [µM]	Activity (Plasmodium falciparum [3])	Activity [4]	other results
CC[C@H]1CN(Cc2ccccn2)C(=O)C2CCCC1N2S(=O)(=O)c1cc(Cl)cc(Cl)c1 (some centres undefined)	2.3			
C=CC(=O)NCc1ccc(NC(=O)CSc2nc3cccnc3[nH]2)cc1		inactive	Not Active	Activity (Plasmodium falciparum [2]): Active
C=CC(=O)NCc1ccccc1NC(=O)CSc1nc2cccnc2[nH]1		inactive	Not Active	Activity (Plasmodium falciparum [2]): Active
CCc1ccccc1NC(=O)CSc1nc2cccnc2[nH]1				IC50 (Plasmodium falciparum [5]): 0.235 µM
CO[C@H]1C[C@@H]2CC[C@@H](C)[C@@](O)(O2)C(=O)C(=O)N2CCCC[C@H]2C(=O)O[C@H]([C@H](C)C[C@@H]2CC[C@@H](O)[C@H](OC)C2)CC(=O)[C@H](C)/C=C(\C)[C@@H](O)[C@@H](OC)C(=O)[C@H](C)C[C@H](C)/C=C/C=C/C=C/1C [SIROLIMUS]	2.6			IC50 [6]: 0.034 µM
O=C(NNC(=O)C12CC3CC(CC(C3)C1)C2)c1ccncc1				IC50 (Plasmodium falciparum [5]): 0.25 µM
CCC(=O)NCc1ccccc1NC(=O)CSc1nc2cccnc2[nH]1		inactive	Not Active	
C=CC[C@@H]1/C=C(\C)C[C@H](C)C[C@H](OC)[C@H]2O[C@@](O)(C(=O)C(=O)N3CCCC[C@H]3C(=O)O[C@H](/C(C)=C/[C@@H]3CC[C@@H](O)[C@H](OC)C3)[C@H](C)[C@@H](O)CC1=O)[C@H](C)C[C@@H]2OC [TACROLIMUS ANHYDROUS]	1.9			
